Our source for the IC50, Activity and inhibition values is ChEMBL document CHEMBL3804789, “5-Ene-4-thiazolidinones induce apoptosis in mammalian leukemia cells” (Eur J Med Chem, 2016).

Calls of active or inactive are those of the source. No cut-off for these calls is given here.

The test system of one experiment is MCF7. Kind of experiment: Antiproliferative activity against human MCF7 cells after 72 hrs by MTT assay. The experiment is classed as functional, cell-based. The following applies: MCF7, 72 h. The gist of the method: (§1)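 MTT viability after 72 h continuous exposure. Cells seeded 24 h beforehand at 2,000/well (adherent) or 10,000/well (suspension), then given 0, 0.01, 0.1, 0.5, 1.0 or 10.0 μM compound diluted from 10 mM DMSO stock into RPMI or DMEM with 10% FBS, 37°C, 5% CO2. IC50 taken as concentration killing 50% of cells versus untreated culture.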
On the technique in general: Tetrazolium assays rely on reduction of a dye to a coloured formazan, in cell work by metabolically active cells.

Experiment [1] relates to HL-60. Kind of experiment: Cytotoxicity against human HL60 cells assessed as reduction in cell survival up to 1 uM treated for 30 mins with ROS scavenger ascorbic acid measured after 72 hrs by MTT assay. The experiment is classed as functional, cell-based.
In experiment [2] the test system is HL-60. Kind of experiment: Induction of apoptosis in human HL60 cells assessed as increase in CDK1 expression at 0.1 to 1 uM after 48 hrs by Western blot analysis. The experiment is classed as functional, cell-based. The gist of the method: (§2)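 HL-60 cells exposed 48 h; proteins isolated, resolved by SDS/PAGE, transferred to PVDF and immunoblotted. Equal loading checked by re-probing the same membrane for beta-actin. Peroxidase-labelled secondary antibodies at 1:5,000.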
(In western blotting, separated proteins are transferred to a membrane and probed.)

Experiment [3] deals with T1, c-Jun N-terminal kinase, JNK (Homo sapiens) (UniProt P45983+P53779+P45984). Nature of the experiment: Inhibition of JNK phosphorylation in human HL60 cells at 0.1 to 1 uM after 48 hrs by Western blot analysis. The experiment is classed as cell-based. The following applies: HL-60. The gist of the method:
as §2

A further experiment has as its system HL60/ADR. Nature of the experiment: Antiproliferative activity against human HL60/ADR cells at 0.01 to 10 uM by MTT assay. Type of experiment: functional, cell-based. The following applies: TDE = time-dependent effect. Summed up: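 MTT viability: cells seeded 24 h at 2,000 (adherent) or 10,000 (suspension) per well, then exposed 72 h to 0.01-10.0 μM (0, 0.01, 0.1, 0.5, 1.0, 10.0 μM), diluted from 10 mM DMSO stock into medium with 10% FBS. IC50 is concentration killing 50% of cells relative to untreated control.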

The nature of experiment [4]: Antiproliferative activity against human HL60 cells measured at 6 hrs by MTT assay. Type of experiment: functional, cell-based. The following applies: HL-60, 6 h. Summed up:
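Exposure-time series in HL-60 cells: compound present for 3, 6, 24, 48 or 72 h, viability then read by MTT. IC50 is concentration killing 50% of cells relative to untreated culture.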

In experiment [5] the test system is HL-60. Kind of experiment: Induction of apoptosis in human HL60 cells assessed as apoptotic cells at 0.1 to 1 uM after 48 hrs by Annexin V-FITC/propidium iodide staining based fluorescence microscopic analysis. Type of experiment: functional, cell-based. Summed up:
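HL-60 cells treated 48 h, pelleted at 2,000 rpm, washed twice in PBS and incubated 15 min in Annexin V binding buffer with 1/20 volume FITC-Annexin V and PI (20.0 μg/mL). Cells examined by fluorescence microscopy on duplicate slides, >500 cells counted per sample.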

The target in experiment [6] is T1, c-Jun N-terminal kinase, JNK (Homo sapiens). Kind of experiment: Inhibition of JNK in human HL60 cells assessed as increase in phosphorylated STAT3 expression at 0.1 to 1 uM after 48 hrs by Western blot analysis. The experiment is classed as cell-based. The following applies: HL-60. Summed up: as §2
The test system of experiment [7] is HL-60. Kind of experiment: Induction of apoptosis in human HL60 cells assessed as increase in Bax expression at 0.1 to 1 uM after 48 hrs by Western blot analysis. Type of experiment: functional, cell-based. Summed up:
as §2

Another experiment deals with L929. Kind of experiment: Antiproliferative activity against mouse L929 cells after 72 hrs by MTT assay. The experiment is classed as functional, cell-based. The following applies: L929, 72 h. The gist of the method: as §1
Experiment [8] deals with HL-60. Nature of the experiment: (§3) Antiproliferative activity against human HL60 cells after 72 hrs by MTT assay. Type of experiment: functional, cell-based. Summed up:
as §1

A short description of experiment [9]: as §3. Type of experiment: functional, cell-based. The following applies: HL-60, 72 h. The gist of the method: as §1

The IC50 is the midpoint of a concentration-inhibition curve. Read a high IC50 as lower potency. Consider `CC(=O)Oc1cccc(N2C(=O)/C(=C/N3N=C(c4ccccc4)CC3c3ccccc3O)SC2=S)c1` (configuration not stated), for which the IC50 with MCF7 is 8300 nM; in [4], 500 nM; in the experiment on L929, > 10000 nM; in [9] it was 118 nM. In the experiment with HL-60 [1], the outcome was inactive. In addition, the outcome in the experiment with HL-60 [2], in the experiment with HL-60 [5] and with HL-60 [7] was Active. For the same compound, the inhibition entry in experiment [3] and in experiment [6] was “Active” in each case. Besides, the Activity result is “tde” with HL60/ADR and “Dose-dependent effect” in the experiment on HL-60 [8].
